The record followed here is ChEMBL document CHEMBL1146871, “Hydrazides of clozapine: a new class of D1 dopamine receptor subtype selective antagonists” (Bioorg Med Chem Lett, 2006).

In experiment [1] the target is T1, D(1A) dopamine receptor (Homo sapiens, UniProt P21728). Description: Displacement of [3H]SCH 23390 from human dopamine D1 receptor expressed in CHO cells. The format is cell-based. On the technique in general: Loss of bound radioactivity is the signal in a displacement assay; it reports binding, not function.
T1 sequence (P21728 whole entry): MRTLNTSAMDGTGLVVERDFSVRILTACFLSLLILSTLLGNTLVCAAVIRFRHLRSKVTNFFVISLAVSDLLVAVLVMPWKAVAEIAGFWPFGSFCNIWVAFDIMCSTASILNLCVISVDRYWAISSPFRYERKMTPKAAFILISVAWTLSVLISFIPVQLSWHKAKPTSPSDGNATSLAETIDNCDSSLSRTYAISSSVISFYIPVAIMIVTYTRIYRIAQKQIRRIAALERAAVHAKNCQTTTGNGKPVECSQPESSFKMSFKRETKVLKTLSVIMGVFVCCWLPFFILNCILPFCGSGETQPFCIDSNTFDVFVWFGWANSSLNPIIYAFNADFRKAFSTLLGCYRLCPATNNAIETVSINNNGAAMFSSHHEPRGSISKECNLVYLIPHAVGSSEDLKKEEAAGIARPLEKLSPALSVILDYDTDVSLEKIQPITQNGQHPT
For experiment [2], the target named is T2, D(2) dopamine receptor (Homo sapiens, UniProt P14416). Description: Displacement of [3H]methylspiperone from human dopamine D2 receptor expressed in CHO cells. Format: cell-based.
T2 sequence (P14416 whole entry): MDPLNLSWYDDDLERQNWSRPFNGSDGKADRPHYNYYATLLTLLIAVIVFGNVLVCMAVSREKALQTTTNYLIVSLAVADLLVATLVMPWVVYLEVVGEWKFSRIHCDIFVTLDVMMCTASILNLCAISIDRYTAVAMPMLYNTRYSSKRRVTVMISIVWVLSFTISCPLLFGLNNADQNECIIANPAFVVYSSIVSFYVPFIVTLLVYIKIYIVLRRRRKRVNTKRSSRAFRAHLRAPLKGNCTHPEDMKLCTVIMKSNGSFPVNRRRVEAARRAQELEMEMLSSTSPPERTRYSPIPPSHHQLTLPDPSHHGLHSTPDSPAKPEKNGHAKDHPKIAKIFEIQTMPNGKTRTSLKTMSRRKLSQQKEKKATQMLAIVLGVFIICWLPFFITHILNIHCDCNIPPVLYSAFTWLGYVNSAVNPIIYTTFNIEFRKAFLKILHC
In experiment [3] the target is T2, D(2) dopamine receptor. Nature of the experiment: Binding affinity at dopamine D2 receptor. The essentials: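 Membranes from cells stably expressing D2 receptor (4-7 pmol/mg protein; Ltk- cells in one passage, CHO in another), made by hypotonic lysis and 48,000g spin and stored at -80 °C. Incubated with 0.5 nM [3H]methylspiperone for 1 h at room temperature. Nonspecific binding set by 10 µM (-)-sulpiride. Rapid filtration, then scintillation counting. One-site competition fit; Ki is the mean of separate determinations.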

Experiment [4] concerns the target 5-hydroxytryptamine receptor 2A (Homo sapiens, UniProt P28223). Description: Binding affinity at 5HT2A receptor.
In experiment [5] the target is D(1B) dopamine receptor (Homo sapiens, UniProt P21918). Description: Binding affinity at dopamine D5 receptor.
Sequence of D(1B) dopamine receptor (P21918 whole entry): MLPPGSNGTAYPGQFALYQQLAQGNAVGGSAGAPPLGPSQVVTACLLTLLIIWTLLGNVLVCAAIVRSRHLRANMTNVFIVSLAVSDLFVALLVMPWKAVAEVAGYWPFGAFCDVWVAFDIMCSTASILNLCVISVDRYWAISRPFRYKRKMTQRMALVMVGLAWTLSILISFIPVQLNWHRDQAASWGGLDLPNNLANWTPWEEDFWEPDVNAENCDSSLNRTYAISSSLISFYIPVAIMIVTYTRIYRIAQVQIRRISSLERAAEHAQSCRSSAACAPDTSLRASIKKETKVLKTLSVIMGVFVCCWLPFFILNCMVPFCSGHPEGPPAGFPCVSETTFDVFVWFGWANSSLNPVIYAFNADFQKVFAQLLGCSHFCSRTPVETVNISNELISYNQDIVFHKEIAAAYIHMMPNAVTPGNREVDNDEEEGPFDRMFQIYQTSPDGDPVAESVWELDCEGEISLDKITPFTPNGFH
For experiment [6], the target named is T1, D(1A) dopamine receptor. Description: Activity at dopamine D1 receptor by cAMP assay. The format is functional.
In experiment [7] the target is T3, Alpha-2A adrenergic receptor (Homo sapiens, UniProt P08913).
T3 sequence (P08913 whole entry): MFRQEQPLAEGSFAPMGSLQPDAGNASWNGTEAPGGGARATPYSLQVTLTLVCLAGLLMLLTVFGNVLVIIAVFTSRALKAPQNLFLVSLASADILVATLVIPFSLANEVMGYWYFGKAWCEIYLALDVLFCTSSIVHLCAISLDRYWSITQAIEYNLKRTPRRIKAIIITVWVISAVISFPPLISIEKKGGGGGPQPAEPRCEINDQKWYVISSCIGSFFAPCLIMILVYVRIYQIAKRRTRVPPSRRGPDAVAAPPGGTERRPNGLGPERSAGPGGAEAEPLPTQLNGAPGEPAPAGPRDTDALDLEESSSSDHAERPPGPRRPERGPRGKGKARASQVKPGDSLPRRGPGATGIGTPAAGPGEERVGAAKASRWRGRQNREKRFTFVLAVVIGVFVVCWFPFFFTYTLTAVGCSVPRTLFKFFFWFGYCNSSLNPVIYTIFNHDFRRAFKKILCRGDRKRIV
Description: Binding affinity at adrenergic alpha2A receptor.

Experiment [8] deals with T4, D(4) dopamine receptor (Homo sapiens, UniProt P21917).
T4 sequence (P21917 whole entry): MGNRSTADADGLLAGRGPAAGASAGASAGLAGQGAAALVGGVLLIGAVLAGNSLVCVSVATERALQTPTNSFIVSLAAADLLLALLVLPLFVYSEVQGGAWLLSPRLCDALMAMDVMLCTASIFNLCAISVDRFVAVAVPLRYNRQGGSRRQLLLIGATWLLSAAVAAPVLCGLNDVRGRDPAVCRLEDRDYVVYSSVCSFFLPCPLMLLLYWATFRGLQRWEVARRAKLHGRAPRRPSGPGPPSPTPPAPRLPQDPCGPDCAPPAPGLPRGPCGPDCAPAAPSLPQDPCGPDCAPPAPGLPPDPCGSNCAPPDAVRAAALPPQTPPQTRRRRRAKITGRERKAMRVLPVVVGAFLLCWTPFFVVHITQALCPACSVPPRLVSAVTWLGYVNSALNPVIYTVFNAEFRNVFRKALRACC
Nature of the experiment: Binding affinity at dopamine D4 receptor.

pKi: −log10 of the molar value.

Sequence of 5-hydroxytryptamine receptor 2A (P28223 whole entry): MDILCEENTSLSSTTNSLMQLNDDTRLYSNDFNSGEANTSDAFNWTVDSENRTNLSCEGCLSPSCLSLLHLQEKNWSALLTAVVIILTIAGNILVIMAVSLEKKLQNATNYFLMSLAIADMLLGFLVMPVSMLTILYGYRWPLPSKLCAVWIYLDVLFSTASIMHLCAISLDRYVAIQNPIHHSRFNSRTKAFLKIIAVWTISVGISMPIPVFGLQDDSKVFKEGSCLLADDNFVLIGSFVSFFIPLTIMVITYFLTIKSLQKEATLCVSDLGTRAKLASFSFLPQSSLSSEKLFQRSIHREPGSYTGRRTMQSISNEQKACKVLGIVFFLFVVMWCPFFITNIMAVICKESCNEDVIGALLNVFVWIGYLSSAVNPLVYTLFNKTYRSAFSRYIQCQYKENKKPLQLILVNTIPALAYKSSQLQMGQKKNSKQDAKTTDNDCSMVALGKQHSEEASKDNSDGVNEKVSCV

Broadly, the pKi is the Ki on a negative log10 scale, so that one unit is a factor of ten. Low readings indicate a high Ki, high ones a low Ki. As to `CN1CCN(C2=Nc3cc(Cl)ccc3N(NC(=O)c3c(N)cccc3C(F)(F)F)c3ccccc32)CC1`, the pKi in experiment [1] is 8.15; in experiment [2], 7.04.
In the case of `CN1CCN(C2=Nc3cc(Cl)ccc3N(NC(=O)c3ccco3)c3ccccc32)CC1`, the pKi in experiment [1] was 7.82; in experiment [2], 6.08.
In the case of `CN1CCN(C2=Nc3cc(Cl)ccc3N(NC(=O)c3cc(Cl)cc(Cl)c3)c3ccccc32)CC1`, the pKi in experiment [1] was 7.62; in experiment [2] it was 6.22.
For the compound `CN1CCN(C2=Nc3cc(Cl)ccc3N(NC(=O)c3ccon3)c3ccccc32)CC1`, the pKi was 7.66 in experiment [1] and 6.34 in experiment [2].
Consider `CN1CCN(C2=Nc3cc(Cl)ccc3N(NC(=O)c3ccc(Cl)cc3)c3ccccc32)CC1`, for which the pKi in experiment [1] is 7.46; in experiment [2] it was 5.03.
`CN1CCN(C2=Nc3cc(Cl)ccc3N(NC(=O)c3cnc4ccccc4c3)c3ccccc32)CC1`: the pKi in experiment [1] is 7.55.
`CN1CCN(C2=Nc3cc(Cl)ccc3N(NC(=O)CCc3ccccc3)c3ccccc32)CC1`: the figures for the pKi in experiment [1] and in experiment [2] were 7.10 and 6.21, respectively.
For `CC(=O)NN1c2ccc(Cl)cc2N=C(N2CCN(C)CC2)c2ccccc21`, the pKi in experiment [1] is 6.31.
Consider `Cc1ccc(C(=O)NN2c3ccc(Cl)cc3N=C(N3CCN(C)CC3)c3ccccc32)cc1`, for which the pKi in experiment [1] is 8.11; in experiment [2] it was 5.82.
As for `CN1CCN(C2=Nc3cc(Cl)ccc3N(NC(=O)c3ccccc3Oc3ccccc3)c3ccccc32)CC1`, the figures for the pKi in experiment [1] and in experiment [2] were 7.29 and 6.37, respectively.
As for `CCOc1ccc2ccccc2c1C(=O)NN1c2ccc(Cl)cc2N=C(N2CCN(C)CC2)c2ccccc21`, the results for the pKi in experiment [1] and in experiment [2] were 7.19 and 6.56, respectively.
Consider `Cc1cccc(C)c1C(=O)NN1c2ccc(Cl)cc2N=C(N2CCN(C)CC2)c2ccccc21`, for which the pKi in experiment [1] is 8.52; in experiment [2], 6.54; in experiment [3], 6.54; in experiment [4], 8.66; in experiment [5] it was 7.51; in experiment [7] it was 6.10. Also, the pKi in experiment [8] was 5.73. Also, the Kb in experiment [6] turned out to be 2.8 nM. The Activity entry in experiment [6] (filed as antagonist) is “Antagonist”.
For `CN1CCN(C2=Nc3cc(Cl)ccc3N(NC(=O)c3ccccc3-n3ccnc3)c3ccccc32)CC1`, the values for the pKi in experiment [1] and in experiment [2] were 7.06 and 5.52, respectively.
Consider `COc1ccc(CCC(=O)NN2c3ccc(Cl)cc3N=C(N3CCN(C)CC3)c3ccccc32)cc1Cl`, for which the pKi in experiment [1] is 7.25; in experiment [2] it was 6.24.
With `COc1cccc(C(=O)NN2c3ccc(Cl)cc3N=C(N3CCN(C)CC3)c3ccccc32)c1`, the pKi in experiment [1] is 7.89; in experiment [2], 5.95.
With `CN1CCN(C2=Nc3cc(Cl)ccc3N(NC(=O)c3ccc(Cl)c(Cl)c3)c3ccccc32)CC1`, the figures for the pKi in experiment [1] and in experiment [2] were 7.92 and 5.19, respectively.
As for `CN1CCN(C2=Nc3cc(Cl)ccc3N(NC(=O)c3nccc4ccccc34)c3ccccc32)CC1`, the pKi in experiment [1] is 7.64; in experiment [2], 6.32.
With `CN1CCN(C2=Nc3cc(Cl)ccc3N(NC(=O)c3sccc3-c3ccccc3)c3ccccc32)CC1`, the pKi in experiment [1] is 7.41; in experiment [2], 7.11.
Consider `CN1CCN(C2=Nc3cc(Cl)ccc3N(NC(=O)c3ccccc3)c3ccccc32)CC1`, for which the pKi in experiment [1] is 6.80; in experiment [2], 5.94.
Turning to `CN1CCN(C2=Nc3cc(Cl)ccc3N(NC(=O)/C=C/c3ccccc3)c3ccccc32)CC1`, the negative logarithm of the Ki (pKi) was 6.99 in experiment [1] and 5.80 in experiment [2].
Regarding `CN1CCN(C2=Nc3cc(Cl)ccc3N(NC(=O)c3ccccc3N3CCN(C)CC3)c3ccccc32)CC1`, the negative logarithm of the Ki (pKi) in experiment [1] was 6.63; in experiment [2] it was 5.42.
`CN1CCN(C2=Nc3cc(Cl)ccc3N(NC(=O)c3cnn(-c4ccccc4)c3C(F)(F)F)c3ccccc32)CC1`: the pKi is 7.52 in experiment [1] and 5.68 in experiment [2].
Regarding `CN1CCN(C2=Nc3cc(Cl)ccc3N(NC(=O)c3cccnc3Cl)c3ccccc32)CC1`, the pKi in experiment [1] was 7.96; in experiment [2], 6.20.
Compound `CN1CCN(C2=Nc3cc(Cl)ccc3N(NC(=O)C3CCC3)c3ccccc32)CC1` had a pKi in experiment [1] of 6.82.
For the compound `CN1CCN(C2=Nc3cc(Cl)ccc3N(NC(=O)c3ccc(Br)cc3)c3ccccc32)CC1`, the pKi in experiment [1] is 7.85; in experiment [2] it was 5.62.
Regarding `Cc1cccc(C(=O)NN2c3ccc(Cl)cc3N=C(N3CCN(C)CC3)c3ccccc32)c1`, the pKi was 8.52 in experiment [1] and 6.29 in experiment [2].
Take `CN1CCN(C2=Nc3cc(Cl)ccc3N(NC(=O)C(C)(C)C)c3ccccc32)CC1`: the pKi in experiment [1] is 7.01.
Take `CN1CCN(C2=Nc3cc(Cl)ccc3N(N)c3ccccc32)CC1`: the pKi in experiment [1] is 6.55; in experiment [2] it was 6.19.
Consider `CN1CCN(C2=Nc3cc(Cl)ccc3N(NC(=O)c3ccc4ccccc4n3)c3ccccc32)CC1`, for which the values for the pKi in experiment [1] and in experiment [2] were 8.00 and 6.03, respectively.
For `CCOc1csc(C(=O)NN2c3ccc(Cl)cc3N=C(N3CCN(C)CC3)c3ccccc32)c1`, the pKi is 8.00 in experiment [1] and 6.74 in experiment [2].
For the compound `CN1CCN(C2=Nc3cc(Cl)ccc3N(NC(=O)c3ccccc3F)c3ccccc32)CC1`, the pKi in experiment [1] is 7.92; in experiment [2] it was 6.43.
On to `CN1CCN(C2=Nc3cc(Cl)ccc3N(NC(=O)c3ccccc3NC3CCCCC3)c3ccccc32)CC1`, for which the pKi is 7.21 in experiment [1] and 5.42 in experiment [2].
The corresponding values for `CN1CCN(C2=Nc3cc(Cl)ccc3N(NC(=O)c3cccc(F)c3)c3ccccc32)CC1` are 7.33 and 6.04.
The corresponding values for `CN1CCN(C2=Nc3cc(Cl)ccc3N(NC(=O)c3cccc(Cl)c3)c3ccccc32)CC1` are 8.40 and 6.74.
The corresponding values for `CN1CCN(C2=Nc3cc(Cl)ccc3N(NC(=O)c3cccs3)c3ccccc32)CC1` are 7.85 and 5.83.
Regarding `CN1CCN(C2=Nc3cc(Cl)ccc3N(NC(=O)C3CCCCC3)c3ccccc32)CC1`, the pKi is 7.38 in experiment [1] and 5.75 in experiment [2].
For `CN1CCN(C2=Nc3cc(Cl)ccc3N(NC(=O)C(F)(F)F)c3ccccc32)CC1`, the pKi is 7.07 in experiment [1] and 5.72 in experiment [2].
Turning to `CCCC(=O)NN1c2ccc(Cl)cc2N=C(N2CCN(C)CC2)c2ccccc21`, the results for the pKi in experiment [1] and in experiment [2] were 6.81 and 6.40, respectively.
Turning to `CN1CCN(C2=Nc3cc(Cl)ccc3N(NC(=O)c3ccc4ccccc4c3)c3ccccc32)CC1`, the negative-log Ki (pKi) in experiment [1] is 8.13; in experiment [2] it was 5.88.
The corresponding values for `CN1CCN(C2=Nc3cc(Cl)ccc3N(NC(=O)c3c(Cl)cccc3Cl)c3ccccc32)CC1` are 8.47 and 6.62.
For `CCCC(CCC)C(=O)NN1c2ccc(Cl)cc2N=C(N2CCN(C)CC2)c2ccccc21` the same measures were 7.59 and 5.73.
With `CCOc1c(C(=O)NN2c3ccc(Cl)cc3N=C(N3CCN(C)CC3)c3ccccc32)sc2ccccc12`, the pKi was 7.55 in experiment [1] and 6.71 in experiment [2].
The corresponding values for `CN1CCN(C2=Nc3cc(Cl)ccc3N(NC(=O)CCC3CCCC3)c3ccccc32)CC1` are 6.95 and 5.71.
As to `CN1CCN(C2=Nc3cc(Cl)ccc3N(NC(=O)c3ccsc3)c3ccccc32)CC1`, the values for the pKi in experiment [1] and in experiment [2] were 8.05 and 5.52, respectively.
The corresponding values for `COc1ccc(C(=O)NN2c3ccc(Cl)cc3N=C(N3CCN(C)CC3)c3ccccc32)cc1` are 7.33 and 5.52.
In the case of `CN1CCN(C2=Nc3cc(Cl)ccc3N(NC(=O)c3ccccc3N3CCCCC3)c3ccccc32)CC1`, the pKi in experiment [1] is 8.11; in experiment [2] it was 6.67.
With `CN1CCN(C2=Nc3cc(Cl)ccc3N(NC(=O)c3c(Cl)cc(Cl)cc3Cl)c3ccccc32)CC1`, the values for the pKi in experiment [1] and in experiment [2] were 8.40 and 6.41, respectively.
`CN1CCN(C2=Nc3cc(Cl)ccc3N(NC(=O)c3ccc(C(F)(F)F)cc3)c3ccccc32)CC1` showed a pKi in experiment [1] of 7.17.
For the compound `CN1CCN(C2=Nc3cc(Cl)ccc3N(NC(=O)c3cccc(I)c3)c3ccccc32)CC1`, the pKi is 8.44 in experiment [1] and 6.46 in experiment [2].
